Most compounds without a hit are left out; they make up all but 2.1% or so of the library.
Hck-Nef inh = inhibitors of Nef-activated human Hck kinase, primary screen, biochemical, Z-Lyte FRET, 384-well, Hck-YEEI; Tyrosine-protein kinase HCK (Homo sapiens), P08631; Recombinant Hck-YEEI plus Nef, Z-Lyte FRET kinase assay; inhibition, % at 20 µM; 0.68% of 220,000 active;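 active = Hck-Nef kinase inhibition above about 50%, limit read from the data; inactive = inhibition below that limit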;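 note: 0% = DMSO with Hck plus Nef and 100% = Hck alone without Nef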
Runt-CBFb FRET = inhibitors of RUNX1 Runt–CBFb binding, primary screen, biochemical, FRET, Cerulean-Runt, Venus-CBFb, uHTS; Runt-related transcription factor 1 (Homo sapiens) + Core-binding factor subunit beta …; Cerulean-Runt/Venus-CBFb FRET ratio 530/480, 1 h; inhibition, % at 20 µM; 0.46% of 220,000 active; AID 1496, 2009;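 active = inhibition over about 50% at 20 µM in the single-dose screen, limit read from the data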;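 note: 0% = DMSO wells and 100% = excess unlabeled CBFb competitor control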
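test system = Cerulean-tagged RUNX1 Runt domain (FRET donor) fusion protein | reagent = Venus-CBFb binding partner, 100 nM | incubation = protein complex preformed 1 h, compound exposure 1 h, room temperature, dark | detection = FRET fluorescence | read-out basis = loss of energy transfer signal | controls = 5 µM unlabeled CBFb as full-inhibition high control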
Tb hexokinase = Trypanosoma brucei hexokinase 1 inhibitors, primary screen, biochemical, G6PDH-coupled NADH absorbance, MLSCN library. AID 1430, 2008. recombinant TbHK1, G6PDH-coupled NADH A340. hexokinase 1 [Trypanosoma brucei]. inhibition, % at 10 µM. 0.11% of 220,000 active;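 active = inhibition of 50% or more in the single-dose primary screen; inactive = inhibition below 50%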
RanGTP-Imp inh = inhibitors of RanGTP-importin-beta interaction, primary screen, biochemical, FRET, CFP-Ran, YFP-importin-beta, homogeneous. Ran GTPase (GTP-bound) - importin-beta complex. cell-free CFP-Ran/YFP-importin-beta FRET ratio. inhibition, % (test concentration not listed). 1.1% of 300,000 active. AID 2216, 2009;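 active = more than half of the replicate wells show a fall in the fluorescence ratio signal beyond about 16%, limit read from the data, passing the limit was not always enough; inconclusive = exactly half of the replicate wells pass the set limit; inactive = fewer than half of replicates pass the limit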;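 note: 0% = DMSO wells and 100% = Ran loaded with GDP instead of GTP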
p97 ATPase inh = inhibitors of human p97 ATPase, primary screen, biochemical; inhibition, % at 8 µM; recombinant p97 ATPase, Kinase-Glo ATP luminescence, 3 h; 0.42% of 220,000 active; Transitional endoplasmic reticulum ATPase (Homo sapiens), P55072; in the data active = inhibition above about 15%;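 note: 0% = DMSO vehicle and 100% = wells lacking enzyme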
Target sequence (P55072 whole entry, looked up): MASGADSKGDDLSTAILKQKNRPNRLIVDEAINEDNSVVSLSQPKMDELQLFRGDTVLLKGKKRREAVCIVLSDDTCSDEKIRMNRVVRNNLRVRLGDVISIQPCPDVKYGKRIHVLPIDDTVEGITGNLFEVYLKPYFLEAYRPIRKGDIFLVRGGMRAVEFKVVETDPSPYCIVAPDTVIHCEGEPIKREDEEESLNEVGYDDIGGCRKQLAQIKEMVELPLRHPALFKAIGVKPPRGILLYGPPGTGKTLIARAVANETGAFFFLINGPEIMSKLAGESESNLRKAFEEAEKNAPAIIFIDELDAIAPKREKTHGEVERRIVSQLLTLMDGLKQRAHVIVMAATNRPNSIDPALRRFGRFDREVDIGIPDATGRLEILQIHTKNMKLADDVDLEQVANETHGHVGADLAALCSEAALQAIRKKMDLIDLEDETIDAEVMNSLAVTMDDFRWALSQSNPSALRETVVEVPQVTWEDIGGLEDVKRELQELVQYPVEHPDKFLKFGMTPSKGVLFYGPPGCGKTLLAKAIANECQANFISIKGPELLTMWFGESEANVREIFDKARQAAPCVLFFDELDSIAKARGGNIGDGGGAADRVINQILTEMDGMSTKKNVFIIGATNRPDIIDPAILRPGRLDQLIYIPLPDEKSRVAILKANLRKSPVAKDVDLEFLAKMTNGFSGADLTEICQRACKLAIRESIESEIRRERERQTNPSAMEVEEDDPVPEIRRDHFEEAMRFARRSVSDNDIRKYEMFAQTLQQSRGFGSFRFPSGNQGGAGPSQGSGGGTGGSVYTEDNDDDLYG
Runt-SMMHC FRET = inhibitors of RUNX1 Runt–CBFb-SMMHC binding, primary screen, biochemical, FRET, Cerulean-Runt, Venus-CBFb-SMMHC, uHTS. 0.74% of 220,000 active. Cerulean-Runt/Venus-CBFb-SMMHC FRET ratio 530/480, 1 h. inhibition, % at 20 µM;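 active = mean inhibition across duplicate retests at 20 µM reaching about 50%, limit read from the data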;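 note: 0% = DMSO wells and 100% = wells with excess untagged CBFb-SMMHC; inhibitors lower the FRET ratio by blocking Runt binding to CBFb-SMMHC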
YIC FRET counter = YIC intramolecular FRET probe signal interference, dose response, counter-screen for RanGTP-importin-beta inhibitor project, biochemical, fluorescence FRET; shares compounds with RanGTP-Imp inh; Purified YIC probe, intramolecular FRET ratio YFP/CFP; AID 435026, 2010; IC50, µM; 40% of 1,000 active;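 active = fitted half-maximal inhibitory concentration no more than tenfold above the top dose tested; inconclusive = flat fit with 30 to 70% activity, or poor fit; inactive = half-maximal concentration beyond tenfold above the top dose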
* marks the source's active call; other numbers are inactive results; ? = inconclusive; nt = no result shown.

SMILES	Hck-Nef inh	Runt-CBFb FRET	Tb hexokinase	RanGTP-Imp inh	p97 ATPase inh	Runt-SMMHC FRET	YIC FRET counter
Cc1oc2cc3oc(=O)c(CCC(=O)NC4CC4)c(C)c3cc2c1C	nt	nt	nt	1	nt	nt	nt
CC1=NN(c2ccc(C(=O)O)c(N)c2)C(=O)C1	41	15	-5	-6	10	11	nt
COc1ccc(-c2c(C)c3ccc(O)cc3oc2=O)cc1	nt	nt	nt	19*	nt	nt	22*
Cc1ccn2c(-c3n[nH]c(=S)n3C)c(C)nc2c1	7	10	1	2	3	10	nt
COc1ccc(C2=NOC(Cn3nc(C(=O)O)cc3-c3ccccc3)C2)cc1 (stereo unspecified)	nt	nt	nt	6	nt	nt	nt
Cc1cccc2cc(C#N)c(NCCNC(=S)NCCCN3CCOCC3)nc12	15	40	-3	19*	6	64*	48*
Cc1ccc(C(=O)NCCc2c[nH]c3ccccc23)s1	nt	nt	nt	2	nt	nt	nt
COc1ccc(OC)c(Nc2c3ccccc3nc3ccccc23)c1	nt	nt	nt	32*	nt	nt	>50
COc1ccccc1NC(=O)CSc1nnc(-c2ccc(NC(C)=O)cc2)n1C	1	-3	1	5	6	-4	nt
C=CCn1c(=O)c(C(=O)Nc2cc(C)ccn2)c(O)c2ccccc21	nt	nt	nt	5	nt	nt	nt
Cc1oc(-c2ccccc2F)nc1CSCC(=O)NC1CC1	nt	nt	nt	3	nt	nt	nt
CCOC(=O)c1c(NC(=O)c2noc3c2CCCC3)sc(C)c1C	1	24	-5	nt	-4	9	nt
Cc1cc(/C=C2/NC(=O)NC2=O)c(C)n1-c1ccc(N2CCOCC2)cc1	-21	-1	-14	?	1	2	nt
CCOC(=O)c1c(NC(=S)N2CCN(C)CC2)sc2c1CCN(C(=O)OCC)C2	10	7	-24	2	-3	2	nt
Cc1ccc2cc([N+](=O)[O-])ccc2n1	15	1	-15	-4	9	-96	nt
CC1(C)CC(=O)C/C(=N\NC(=O)Cc2ccccc2)C1	-2	3	3	26*	8	1	>50
COc1ccc(-c2c(C)c3cc(O)ccc3oc2=O)cc1OC	nt	nt	nt	3	nt	nt	nt
Cc1ccc(S(=O)(=O)N(C)C)cc1NC(=O)C(C)N(C)Cc1sccc1C (stereo unspecified)	nt	nt	nt	3	nt	nt	nt
COc1ccc(C2=[N+]([O-])C(C)(C)N(O)C2C)cc1 (stereo unspecified)	4	-1	3	1	-2	-5	nt
O=C(Cn1c2ccccc2c(=O)c2ccccc21)Nc1ccccc1F	16	119*	4	36*	5	83	6.6*
COc1cc(OC)cc(C(=O)Nc2sc3c(c2C(N)=O)CCC3)c1	nt	nt	nt	18*	nt	nt	>26
CC1(c2cccc(Br)c2)NC(=O)N(CC(=O)Nc2ccc(S(N)(=O)=O)cc2)C1=O (stereo unspecified)	nt	nt	nt	0	nt	nt	nt
N#Cc1ccc(/C=C(\C(=O)C(=O)O)c2ccc3ccccc3n2)cc1	32	30	-27	20*	-4	64*	12*
Nc1c(S(=O)(=O)c2cccc(Cl)c2)c2nc3ccccc3nc2n1CCN1CCOCC1	3	1	-10	12	1	-3	nt
Nc1nnc(CCC2CCCCC2)s1	7	0	7	0	1	0	nt
SMILES	Hck-Nef inh	Runt-CBFb FRET	Tb hexokinase	RanGTP-Imp inh	p97 ATPase inh	Runt-SMMHC FRET	YIC FRET counter
COc1cccc(-c2cc(C(F)(F)F)n3ncc(S(=O)(=O)c4ccccc4)c3n2)c1	20	29	-20	35*	1	38	43*
Cc1c(NC2=CC(=O)CCC2)c(=O)n(-c2ccccc2)n1C	-2	2	-4	18*	5	3	>50
CCOC(=O)c1c(NC(=O)CSc2nnc3c(n2)[nH]c2ccccc23)sc2c1CCN(C)C2	4	nt	-19	24*	2	nt	>50
Nn1c(SCC(=O)NC2CCCc3ccccc32)nnc1-c1cccs1 (stereo unspecified)	4	-2	1	-3	3	-2	nt
O=C(CSCC(=O)NC1CC1)Nc1ccccc1	1	-1	1	40*	9	-1	>50
CCCc1cc(C(=O)N2CCC(n3nccc3NC(=O)c3ccc(OC)cc3)CC2)no1	nt	nt	nt	1	nt	nt	nt
COc1ccccc1CNC(=O)COC(=O)Cc1ccc(Cl)cc1	0	0	-1	17*	0	-5	>50
O=C(NNc1c2ccccc2nc2ccccc12)C(O)c1ccccc1 (stereo unspecified)	23	9	-12	34*	8	14	>50
N=C1C(c2ccccc2)=C(O)CN1NC(=O)c1ccc(Cl)cc1	-4	-1	4	-2	0	0	nt
Cc1ccc(C(=O)Nc2nnc(SCC(=O)N3CCCc4ccccc43)s2)cc1	2	1	-13	39*	0	1	>50
CC1=NN(C(=O)Cn2nc([N+](=O)[O-])cc2C)C(O)(C(F)(F)F)C1 (stereo unspecified)	3	0	30	18*	6	-1	>50
Oc1ccccc1C1NN=C(c2ccccc2)S1 (stereo unspecified)	nt	nt	nt	2	nt	nt	nt
C=CCN1C(=O)/C(=C\c2ccc(OC(=O)c3ccco3)c(OC)c2)SC1=S	-31	-5	-16	19*	2	-8	>50
CCC(C)c1ccc(OCC(=O)O)cc1 (stereo unspecified)	13	3	5	24*	3	-3	>50
COC(=O)c1ccc2nc(NC(=O)C(C)(C)C)sc2c1	12	-2	4	20*	-5	0	>50
N#CC1=C(N)Oc2cc3ccccc3cc2C1c1cccnc1 (stereo unspecified)	-2	-1	-3	-2	4	-2	nt
CCOC(=O)N1CCN(c2cc(=O)n(-c3ccccc3C)c(=O)[nH]2)CC1	18	0	-5	36*	4	2	>50
Cc1ccc(-c2ccc(/C=N\NC(=O)c3cc4c(ccc5ccccc54)o3)o2)cc1[N+](=O)[O-]	28	-1	-25	4	-1	-8	nt
